Results on nine compounds are retold here after ChEMBL document CHEMBL1139616, “Nitrone derivatives of trolox as neuroprotective agents” (Bioorg Med Chem Lett, 2005).

What all share (assay type): functional
The species entered for assay [1] is Rattus norvegicus. The assay is described as follows: In vitro inhibitory concentration against Total peroxyl radical-trapping antioxidant parameter(TRAP). The method in brief: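 Total peroxyl radical-trapping antioxidant parameter taken from spectrophotometric reading at 417 nm of the ABTS cation radical, which forms by one-electron oxidation.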
The species entered for assay [2] is Rattus norvegicus. The assay is described as follows: In vitro inhibitory concentration against peroxynitrite (ONOO-): using pyrogallol red bleaching assay; (na: not active). The method in brief: (§1)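 Peroxynitrite scavenging measured as pyrogallol red bleaching at 542 nm. ONOO- prepared essentially by the Hughes and Nicklin method.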
The species entered for assay [3] is Rattus norvegicus. As to the kind of experiment: In vitro inhibitory concentration against lipid peroxidation (LPO). Summed up:
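Brain mitochondria from male LATI Wistar rats (0.3 mg protein) in 25 mM Tris–HCl pH 7.4 with 0.2 mM ascorbic acid, with or without compound. Peroxidation started with 0.2 mM FeSO4, 60 min at 37 °C. Stopped with 20% TCA, centrifuged, supernatant boiled 20 min with 0.5% thiobarbituric acid. TBA-reactive products read at 535 nm.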

The species named for assay [4] is Rattus norvegicus. The assay is described as follows: In vitro inhibitory concentration against hydroxyl radical (-OH).
The species named for assay [5] is Rattus norvegicus. As to the kind of experiment: In vitro inhibitory concentration against NO ([…]); (na: not active). The method in brief:
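NO generated by thermal breakdown of cupferron (0.2% in ethanol) at 40 °C. Samples at 0.3–100 mM in ethanol mixed with Griess–Ilosvay reagent (0.2% N-(1-naphthyl)ethylenediamine in 0.4 M HCl plus 2% sulfanilamide in 4 M HCl). Free NO estimated indirectly from its nitrite/nitrate products, absorbance read at 540 nm.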

The species entered for assay [6] is Rattus norvegicus. As to the kind of experiment: In vitro inhibitory concentration against peroxynitrite (ONOO-): using pyrogallol red bleaching assay. Summed up: as §1
For assay [7], the species on record is Rattus norvegicus. As to the kind of experiment: In vitro inhibitory concentration against hydroxyl radical (-OH); (na: not active).

One may read the IC50 as the concentration needed to halve the response being measured. High values mean weaker potency, low ones greater potency.

Regarding `CC(C)(C)/[N+]([O-])=C/c1ccccc1`, the IC50 in the assay filed under Rattus norvegicus [1] was 3060 µM; in the assay listed under Rattus norvegicus [2], “Not Active”; in the assay listed under Rattus norvegicus [3], 16 µM; in the assay filed under Rattus norvegicus [4], 43000 µM.
With `CC(C)(C)/[N+]([O-])=C/c1ccc(S(=O)(=O)[O-])cc1S(=O)(=O)[O-].[Na+].[Na+]`, the IC50 in the assay filed under Rattus norvegicus [1] is 437 µM; in the assay filed under Rattus norvegicus [2] it was “Not Active”; in the assay filed under Rattus norvegicus [3], 5490 µM; in the assay listed under Rattus norvegicus [4], 1500 µM; in the assay listed under Rattus norvegicus [5], “Not Active”.
On to `COc1c(C)c(C)c2c(c1C)CCC(C)(/C=[N+](\[O-])C(C)(C)C)O2` (configuration not stated), for which the IC50 in the assay filed under Rattus norvegicus [1] was 2940 µM; in the assay listed under Rattus norvegicus [6] it was 3700 µM; in the assay filed under Rattus norvegicus [7] it was “Not Active”; in the assay filed under Rattus norvegicus [3] it was 23 µM.
With `Cc1c(C)c2c(c(C)c1O)CCC(C)(/C=[N+](\[O-])C1CC1)O2` (configuration not stated), the IC50 in the assay listed under Rattus norvegicus [1] amounted to 6 µM; in the assay listed under Rattus norvegicus [6], 1100 µM; in the assay filed under Rattus norvegicus [3] it was 0.68 µM; in the assay filed under Rattus norvegicus [4], 150 µM.
Take `CC(=O)Oc1c(C)c(C)c2c(c1C)CCC(C)(/C=[N+](\[O-])C(C)(C)C)O2` (configuration not stated): the IC50 in the assay listed under Rattus norvegicus [1] was 895 µM; in the assay filed under Rattus norvegicus [2], “Not Active”; in the assay filed under Rattus norvegicus [7], “Not Active”; in the assay filed under Rattus norvegicus [3], 10 µM.
With `Cc1c(C)c2c(c(C)c1O)CCC(C)(/C=[N+](\[O-])C(C)(C)C)O2` (configuration not stated), the half-inhibitory concentration (IC50) in the assay filed under Rattus norvegicus [1] came to 5.5 µM; in the assay listed under Rattus norvegicus [6] it was 3200 µM; in the assay filed under Rattus norvegicus [3], 2 µM; in the assay filed under Rattus norvegicus [4], 170 µM.
Regarding `COc1c(C)c(C)c2c(c1C)CCC(C)(/C=[N+](\[O-])C1CC1)O2` (configuration not stated), the IC50 was 296 µM in the assay listed under Rattus norvegicus [1], 1200 µM in the assay listed under Rattus norvegicus [6], “Not Active” in the assay listed under Rattus norvegicus [7] and 20 µM in the assay listed under Rattus norvegicus [3].
The like results for `CC(=O)Oc1c(C)c(C)c2c(c1C)CCC(C)(/C=[N+](\[O-])C1CC1)O2` (configuration not stated) were, in that order, 117 µM, 590 µM, “Not Active” and 3.7 µM.
Regarding `Cc1c(C)c2c(c(C)c1O)CCC(C)(C(=O)O)O2` (configuration not stated) [TROLOX], the IC50 in the assay listed under Rattus norvegicus [1] is 10 µM; in the assay filed under Rattus norvegicus [6], 550 µM; in the assay filed under Rattus norvegicus [3], 25 µM; in the assay filed under Rattus norvegicus [4] it was 60 µM.
